Publication PMC4267758 (Journal of molecular biology, 2014)
“Also recorded” adds a separate entry of the source. Read-outs that look alike come from different tables or passages of the source. Where no end group is shown, it is not given here. The star is where a group is joined. MTSL = methane thiosulphonate spin label, CC1(C)C=C(CS*)C(C)(C)N1[O]

Legend:
FAK-FAT = settings: ref [39] (b5), [39], [40]; cited from earlier work
Pyk2-FAT [1] = assay: Reverse NMR titration: unlabeled Pyk2-FAT added to 15N-labeled paxillin ligand; format: binding, human; settings: 1H-15N HSQC/TROSY, ratios up to 1:2, 20 mM MES, pH 6.2
Method in brief: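 Unlabelled Pyk2-FAT was titrated into a 15N-labelled ligand in 20 mM MES pH 6.2, with 15N-1H HSQC spectra at 600/800 MHz and 305 K. Ligands were an expressed chicken paxillin 139–163 peptide or His-tagged chicken paxillin 133–290. […] Ratios were 1:0.2–1:2.0.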

Pyk2-FAT [2] = assay: Sedimentation equilibrium AUC; format: binding, human; settings: AUC-SE; for Kd: two site hetero-association model (A+B+B↔ABB), 1:2 Pyk2-FAT to peptide, 20 mM MES, pH 6.2, 4 °C, Monte Carlo error, 500 iterations, confidence level 0.68
Method in brief: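 Sedimentation equilibrium at 4 °C in 20 mM MES, 50 mM NaCl, pH 6.2. Rotor speeds 18.4, 26.9 and 46k rpm, equilibrium reached at 30, 26 and 18 h. Loading 35–96 μM. Absorbance read at 280 and 230 nm, 0.001 cm radial steps, 20 replicates per point. Global least-squares fit across speeds to the A+B+B↔ABB model.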

Pyk2-FAT [3] = assay: Steady-state 1H-15N heteronuclear NOE; parameters: species or system human; settings: 600 MHz, 305 K; relative to free Pyk2-FAT, loop regions
Method in brief: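 Steady-state 1H-15N heteronuclear NOE was measured at 600 MHz, 305 K on 15N-labelled Pyk2-FAT, free and bound to LD-motif peptide. Protein was at 400–500 μM in 20 mM MES pH 6.2. NOE values were taken as peak-intensity ratios of 1H-saturated to unsaturated spectra.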

Pyk2-FAT [4] = assay: Co-crystal structure with Pyk2-FAT; format: binding, human; settings: PDB 4R32, 3.5 Å, one at H1/H4, one at H2/H3
Pyk2-FAT [5] = assay: Isothermal titration calorimetry; format: binding, human
Method in brief: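 Human Pyk2 FAT domain (residues 871–1005) with an N-terminal His6 tag, expressed in E. coli BL21(DE3) and purified by Ni-affinity then gel filtration. The cell held 10 μM protein in 20 mM MES, pH 6.2. The syringe held chicken paxillin LD-motif peptides (100 μM) or the His-tagged paxillin 133–290 fragment (50 μM). Solutions degassed; 2 μl injections, 120 s apart, at 25°C. Ligand-into-buffer heats subtracted. Fits used one-site or two-site sequential models. Run in duplicate.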

[6] = system: FAT-like domain from G-protein-coupled receptor kinase-interacting protein 1 (GIT1); settings: ref [41]; cited from earlier work
Pyk2-FAT [7] = assay: H/D exchange NMR of Pyk2-FAT complexes; parameters: species or system human; settings: H/D exchange in D2O, fast 15N-HSQC, up to 10 h
Method in brief: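 15N-labelled Pyk2-FAT complexes (400–500 μM, 20 mM MES pH 6.2) were lyophilized and rehydrated in D2O. FAST 1H-15N HSQC spectra were recorded at intervals up to 10 h at 305 K. HSQC spectra in H2O before and after exchange checked structural integrity.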

Pyk2-FAT [8] = assay: NMR titration / chemical shift perturbation of 15N-labeled Pyk2-FAT; format: binding, human; settings: 15N-HSQC/TROSY titration, Pyk2-FAT:ligand 1:0.2 to 1:2, 20 mM MES, pH 6.2, 305K
Method in brief: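 15N-labeled Pyk2-FAT (400–500 μM in 20 mM MES, pH 6.2) titrated at 305 K with chicken LD peptides at protein:peptide ratios of 1:0.2 to 1:2. Peptide stocks were in dialysis buffer, pH readjusted to 6.2. 15N-HSQC spectra recorded at 600/800 MHz. Weighted shift Δav = [(ΔH² + (ΔN/5)²)/2]^1/2. For PRE, MTSL-labeled peptides were added at 1:0.2 and Iox/Ired taken after ascorbate reduction.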

Pyk2-FAT [9] = assay: Paramagnetic relaxation enhancement; format: binding, human; settings: PRE, MTSL-labeled peptide, Pyk2-FAT:peptide 1:0.2, 20 mM MES, pH 6.2
Method in brief: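 Single-cysteine peptide variants in 20 mM phosphate pH 7.2 were reacted with fivefold molar excess MTSL for 8 h at room temperature. They were HPLC-repurified, lyophilized and redissolved in 20 mM MES pH 6.2, then added to uniformly 15N-labelled Pyk2-FAT. The reduced reference used fivefold molar excess ascorbic acid for 1 h. Per-residue Iox/Ired peak-intensity ratios were computed, excluding prolines and overlapped peaks.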

Row | Substance | preferred binding site on FAK-FAT (FAK-FAT) | effect of unlabeled Pyk2-FAT on resonances of 15N-labeled ligand (Pyk2-FAT [1]) | global free energy difference between first and second sites (ΔGAB and ΔGABB) (Pyk2-FAT [2]; 1:2 stoichiometry, two-site hetero-association model) [kcal/mol] | Delta G, single site (1:1) (Pyk2-FAT [2]; single site hetero-association model, T = 277.149994K, RT = 0.551kcal/mol) [kcal/mol] | Delta G, first binding site (1:2) (Pyk2-FAT [2]; two site hetero-association model, first site, T = 277.149994K, RT = 0.551kcal/mol) [kcal/mol] | Delta G, second binding site (both occupied) (Pyk2-FAT [2]; two site hetero-association model, second site, T = 277.149994K, RT = 0.551kcal/mol) [kcal/mol] | Kd (Pyk2-FAT [2]; read-out: KAB (first site), 1:2 stoichiometry) [µM] | Kd (Pyk2-FAT [2]; read-out: KABB (second site), 1:2 stoichiometry) [µM] | steady-state 1H-15N NOE of Pyk2-FAT amides upon ligand binding (Pyk2-FAT [3]) | peptide molecules bound per Pyk2-FAT in crystal (Pyk2-FAT [4]) | relative binding at H1/H4 and H2/H3 sites of Pyk2-FAT (Pyk2-FAT [5]; discussion statement, H1/H4 versus H2/H3) | affinity preference for H2/H3 site over H1/H4 site of Pyk2-FAT (Pyk2-FAT [5]; from ITC and AUC studies) [fold] | binding site on GIT1 FAT-like domain [6] | amide H/D exchange protection of Pyk2-FAT in complex (Pyk2-FAT [7]) | binding sites / site preference on Pyk2-FAT by NMR (Pyk2-FAT [8]) | H2/H3 residues of Pyk2-FAT affected by spin-labeled peptide (Pyk2-FAT [9])
1 | LD2: paxillin derived peptide LD2 (chicken paxillin; residues 139–163), chemically synthesized (GSNLSELDRLLLELNAVQHNPPSGF) | specifically recognizes the H1/H4 site of FAK-FAT; also recorded: preferentially binds to the helices H1 and H4 interface (H1/H4) site | most of the LD2 resonances were broadened beyond detection | -0.76 | -7.61 | -7.45 | -6.69 | 1.32 ± 0.02 | 5.3 ± 0.12 | significantly increased relative to free Pyk2-FAT | two LD2 peptides bind to one molecule of Pyk2-FAT | binds to both H1/H4 and H2/H3 sites of Pyk2-FAT equally well | 5 | located exclusively at the H1/H4 surface | residues from H2/H3 and H1/H4 were protected even after 10 hrs | H2/H3 is the stronger binding site | –
2 | LD2MTSL: methane thiosulphonate (MTSL)-derivatized LD2 peptide (GSNLSELDRLLLELNAVC(MTSL)HNPPSGF) | – | – | – | – | – | – | – | – | – | – | – | – | – | – | – | residues from H2/H3 disappeared or showed reduced intensity
